Assays:
[1] = biological target: 5-hydroxytryptamine receptor 2B (Homo sapiens, UniProt P41595); assay: Binding affinity to 5HT2B
Summary of the method: (§1)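 Ki values come from radioligand binding run by the NIMH Psychoactive Drug Screening Program (PDSP) under its standard conditions. Values are means ± SEM from triplicate assays.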

[2] = biological target: T1, 5-hydroxytryptamine receptor 1A (Homo sapiens, UniProt P08908); assay: Binding affinity to 5HT1A; summary of the method: as §1
T1 sequence (P08908 whole entry): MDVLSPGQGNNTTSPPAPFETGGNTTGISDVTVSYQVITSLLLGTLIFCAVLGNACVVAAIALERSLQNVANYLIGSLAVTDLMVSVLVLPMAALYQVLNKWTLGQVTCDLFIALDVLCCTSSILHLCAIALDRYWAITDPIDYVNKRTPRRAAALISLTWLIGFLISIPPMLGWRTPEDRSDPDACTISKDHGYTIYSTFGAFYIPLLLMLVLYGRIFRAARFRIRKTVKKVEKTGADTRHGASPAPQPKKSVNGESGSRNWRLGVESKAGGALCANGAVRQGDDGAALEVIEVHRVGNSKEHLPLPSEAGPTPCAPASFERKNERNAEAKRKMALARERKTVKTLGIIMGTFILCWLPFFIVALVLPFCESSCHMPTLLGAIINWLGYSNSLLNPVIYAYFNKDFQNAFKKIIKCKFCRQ

Rattus norvegicus = species on record: Rattus norvegicus; assay: Selectivity ratio of Ki for rat sigma2 receptor to Ki rat sigma1 receptor
Summary of the method: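 The ratio is Ki(σ2) divided by Ki(σ1). σ1 Ki came from [³H](+)-pentazocine displacement in rat brain homogenate. σ2 Ki came from [³H]DTG displacement in PC12 cell preparation, a cell line that overexpresses σ2. Both Ki values are triplicate means; ratios above 1 mean σ1-selective.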

D(2) dopamine receptor = D(2) dopamine receptor (Homo sapiens, UniProt P14416); assay: Binding affinity to dopamine D2; summary of the method: as §1
Sequence of D(2) dopamine receptor (P14416 whole entry): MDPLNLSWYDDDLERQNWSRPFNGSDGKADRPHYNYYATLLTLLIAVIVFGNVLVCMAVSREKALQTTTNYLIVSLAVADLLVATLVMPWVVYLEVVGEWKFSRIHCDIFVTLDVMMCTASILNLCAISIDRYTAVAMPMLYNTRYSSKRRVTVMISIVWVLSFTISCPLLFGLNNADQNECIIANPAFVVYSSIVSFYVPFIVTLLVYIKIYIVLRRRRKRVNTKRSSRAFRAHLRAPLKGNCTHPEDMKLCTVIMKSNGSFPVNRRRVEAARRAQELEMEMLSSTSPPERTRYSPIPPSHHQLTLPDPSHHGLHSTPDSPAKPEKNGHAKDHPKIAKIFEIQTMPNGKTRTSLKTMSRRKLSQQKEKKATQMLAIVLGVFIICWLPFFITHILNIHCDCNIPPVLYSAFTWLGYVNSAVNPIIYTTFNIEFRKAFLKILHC

[3] = biological target: Sigma non-opioid intracellular receptor 1 (Rattus norvegicus, UniProt Q9R0C9); assay: Displacement of [3H]pentazocine from sigma1 receptor in rat brain homogenate; format: tissue-based
Sequence of Sigma non-opioid intracellular receptor 1 (Q9R0C9 whole entry): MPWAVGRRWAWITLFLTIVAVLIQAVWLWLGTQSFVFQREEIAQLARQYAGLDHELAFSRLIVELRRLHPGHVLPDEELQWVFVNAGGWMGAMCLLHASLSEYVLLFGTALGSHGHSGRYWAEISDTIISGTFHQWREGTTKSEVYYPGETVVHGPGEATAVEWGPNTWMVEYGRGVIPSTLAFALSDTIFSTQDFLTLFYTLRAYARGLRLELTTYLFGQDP
Summary of the method: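 σ1 affinity was measured by competitive displacement of [³H](+)-pentazocine from rat brain homogenate, using a competitive modification of the Kovacs and Larson protocol. Ki is reported as mean ± SEM from triplicate assays.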

[4] = Displacement of [3H]DTG from sigma2 receptor in rat PC12 cells; conditions: pc-12
[5] = Lipophilicity, log D of the compound; format: physicochemical; conditions: HPLC retention time
Summary of the method: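 Log D estimated by HPLC retention time on a C-18 column. Mobile phase methanol/0.05 M potassium phosphate buffer (65:35 v/v, pH 7.47) at 0.3 mL/min, UV 254 nm. Calibrated against standards of known log D (aniline, benzene, toluene, cumene, triphenylamine, hexachlorobenzene) using an exponential fit. Injections in triplicate and averaged.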

[6] = Drug uptake in baboon cingulate cortex at 100 MBq, iv; format: ADME; conditions: papio hamadryas, in vivo
Summary of the method: (§2)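 Anaesthetized Papio hamadryas baboon; radiotracer given iv at 100 MBq in 3 mL saline, specific activity 73 GBq/μmol. Dynamic brain PET started just before injection and ran 60 min. Voxel values were decay-corrected to injection time and converted to % injected dose/mL. Regional time-activity curves came from coregistered regions of interest.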

[7] = Drug uptake in baboon frontal cortex at 100 MBq, iv; format: ADME, organism-based; conditions: papio hamadryas, in vivo; summary of the method: as §2
[8] = Drug uptake in baboon striatum at 100 MBq, iv; format: ADME, organism-based; conditions: papio hamadryas, in vivo; summary of the method: as §2
[9] = Drug uptake in baboon brain at 100 MBq, iv in presence of haloperidol; format: ADME, organism-based; conditions: papio hamadryas, in vivo
Summary of the method: (§3)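 Anaesthetized Papio hamadryas baboon; radiotracer given iv at 100 MBq in 3 mL saline, specific activity 73 GBq/μmol. Haloperidol (1 mg/kg) given iv 5 min before the tracer. Dynamic PET over 60 min, then whole-body acquisition for 2 min at each of six bed positions. Uptake expressed as decay-corrected % injected dose/mL.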

[10] = Drug uptake in baboon liver at 100 MBq, iv in presence of haloperidol; format: ADME, organism-based; conditions: papio hamadryas, in vivo; summary of the method: as §3
[11] = Drug uptake in baboon kidney at 100 MBq, iv in presence of haloperidol; format: ADME, organism-based; conditions: papio hamadryas, in vivo; summary of the method: as §3
[12] = Drug uptake in baboon bladder at 100 MBq, iv in presence of haloperidol; format: ADME, organism-based, Urinary bladder; conditions: papio hamadryas, in vivo; summary of the method: as §3

Sequence of 5-hydroxytryptamine receptor 2B (P41595 whole entry): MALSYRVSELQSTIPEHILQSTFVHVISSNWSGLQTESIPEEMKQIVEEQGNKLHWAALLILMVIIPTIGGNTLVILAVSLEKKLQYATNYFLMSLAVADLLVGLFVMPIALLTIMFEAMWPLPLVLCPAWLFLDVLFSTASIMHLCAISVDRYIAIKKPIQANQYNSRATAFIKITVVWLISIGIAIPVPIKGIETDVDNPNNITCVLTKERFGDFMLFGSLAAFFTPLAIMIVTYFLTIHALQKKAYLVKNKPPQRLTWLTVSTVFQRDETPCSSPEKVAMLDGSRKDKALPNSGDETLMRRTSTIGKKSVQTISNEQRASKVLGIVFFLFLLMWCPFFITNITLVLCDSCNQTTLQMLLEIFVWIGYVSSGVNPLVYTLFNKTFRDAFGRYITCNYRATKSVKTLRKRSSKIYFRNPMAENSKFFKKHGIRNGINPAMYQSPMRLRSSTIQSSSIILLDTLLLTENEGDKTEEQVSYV

Row | SMILES | Ki [1] [nM] | Ki [2] [nM] | Ratio Ki (Rattus norvegicus) | Ki (D(2) dopamine receptor) [nM] | Ki [3] [nM] | Ki [4] [nM] | logD [5] | Drug uptake [6] | Drug uptake [7] | Drug uptake [8] | Drug uptake [9] | Drug uptake [10] | Drug uptake [11] | Drug uptake [12]
1 | FCCCOc1cccc(CN2CCN(Cc3cc4ccccc4o3)CC2)c1 | 188 | 599 | 10 | 2920 | 232 | 2370 | – | – | – | – | – | – | – | –
2 | c1ccc(CN2CCN(Cc3cc4ccccc4o3)CC2)cc1 | 497 | 833 | 46 | > 10000 | 5.2 | 240 | – | – | – | – | – | – | – | –
3 | COc1ccc(CN2CCN(Cc3cc4ccccc4o3)CC2)cc1 | 15 | 2190 | 38 | 2700 | 2.7 | 103 | 3.63 | – | – | – | – | – | – | –
4 | FCCOc1cccc(CN2CCN(Cc3cc4ccccc4o3)CC2)c1 | 244 | 469 | 5.9 | 2280 | 49.7 | 292 | – | – | – | – | – | – | – | –
5 | CCOc1ccc(CN2CCN(Cc3cc4ccccc4o3)CC2)cc1 | 262 | 3340 | 37 | 4870 | 10.6 | 393 | – | – | – | – | – | – | – | –
6 | FCCOc1ccccc1CN1CCN(Cc2cc3ccccc3o2)CC1 | 57 | 3250 | 1.1 | > 10000 | 488 | 535 | – | – | – | – | – | – | – | –
7 | FCCCOc1ccc(CN2CCN(Cc3cc4ccccc4o3)CC2)cc1 | 232 | 3300 | 51 | > 10000 | 14.7 | 752 | – | – | – | – | – | – | – | –
8 | [11CH3]Oc1ccc(CN2CCN(Cc3cc4ccccc4o3)CC2)cc1 | – | – | – | – | – | – | – | Active | Active | Active | Not Active | Not Active | Not Active | Not Active
9 | CCCOc1cccc(CN2CCN(Cc3cc4ccccc4o3)CC2)c1 | 259 | 774 | 11 | 2980 | 177 | 1920 | – | – | – | – | – | – | – | –
10 | COc1cccc(CN2CCN(Cc3cc4ccccc4o3)CC2)c1 | 28 | 373 | 4.9 | 5730 | 16.3 | 79.5 | – | – | – | – | – | – | – | –
11 | FCCCOc1ccccc1CN1CCN(Cc2cc3ccccc3o2)CC1 | 184 | 3380 | 60 | > 10000 | 9.1 | 542 | – | – | – | – | – | – | – | –
12 | CCCOc1ccccc1CN1CCN(Cc2cc3ccccc3o2)CC1 | 116 | 2460 | 10 | > 10000 | 79 | 778 | – | – | – | – | – | – | – | –
13 | COc1ccccc1CN1CCN(Cc2cc3ccccc3o2)CC1 | 9.7 | 806 | 0.45 | 5120 | 198 | 89 | – | – | – | – | – | – | – | –
14 | CCOc1cccc(CN2CCN(Cc3cc4ccccc4o3)CC2)c1 | 302 | 1720 | 3 | 4540 | 80 | 238 | – | – | – | – | – | – | – | –
15 | CCCOc1ccc(CN2CCN(Cc3cc4ccccc4o3)CC2)cc1 | 655 | 4720 | 45 | > 10000 | 53.8 | 2400 | – | – | – | – | – | – | – | –
16 | CCOc1ccccc1CN1CCN(Cc2cc3ccccc3o2)CC1 | 72 | 468 | 8 | 6000 | 37.1 | 295 | – | – | – | – | – | – | – | –

Reference: ChEMBL document CHEMBL1212881, “Design, synthesis, and structure-affinity relationships of regioisomeric N-benzyl alkyl ether piperazine derivatives as sigma-1 receptor ligands” (J Med Chem, 2010)
